Test results as given in ChEMBL document CHEMBL1275524, “Activities of antifungal agents against yeasts and filamentous fungi: assessment according to the methodology of the European Committee on Antimicrobial Susceptibility Testing” (2008).
Converted amounts (≈) assume the structure as drawn.

Key:
Candida albicans [1] = experiment: Antifungal activity against Candida albicans; format: functional
Procedure, shortened: (§1)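 Broth microdilution in flat-bottom plates in RPMI 1640 with 2% glucose; inoculum 0.5 × 105 to 2.5 × 10^5 CFU/ml. MICs were read spectrophotometrically at 24 h. AMB endpoint: ≥90% growth reduction vs drug-free control well. Azole and CPF endpoint: 50% reduction in optical density. MFC was taken as the lowest concentration giving 99% killing.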

Nakaseomyces glabratus [2] = experiment: Antifungal activity against Candida glabrata; format: functional; procedure, shortened: as §1
Candida parapsilosis [3] = experiment: Antifungal activity against Candida parapsilosis; format: functional; conditions: Lodderomyces parapsilosis; procedure, shortened: as §1
Pichia kudriavzevii [4] = experiment: Antifungal activity against Candida krusei; format: functional
Procedure, shortened: (§2)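 EUCAST broth microdilution for yeasts in flat-bottom plates, RPMI 1640 with 2% glucose, inoculum 0.5 × 105 to 2.5 × 10^5 CFU/ml. […] MFC is the lowest concentration giving 99% killing.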

Clavispora lusitaniae [5] = experiment: Antifungal activity against Candida lusitaniae; format: functional; procedure, shortened: as §1
Candida tropicalis [6] = experiment: Antifungal activity against Candida tropicalis; format: functional; procedure, shortened: as §1
[7] = tested on: Meyerozyma guilliermondii; experiment: Antifungal activity against Candida guilliermondii; format: functional; procedure, shortened: as §1
Saccharomyces cerevisiae [8] = experiment: Antifungal activity against Saccharomyces cerevisiae; format: functional
Procedure, shortened: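 Broth microdilution following EUCAST for fermentative yeasts, in flat-bottom plates with RPMI 1640 plus 2% glucose. Inoculum was 0.5 × 10^5 to 2.5 × 10^5 CFU/ml. End points were read spectrophotometrically at 24 h: ≥90% growth reduction versus a drug-free control for amphotericin B, and 50% OD reduction for azoles and caspofungin. MFC was the lowest concentration giving 99% killing.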

[9] = Antifungal activity against Cryptococcus neoformans var. neoformans; format: functional; conditions: Cryptococcus deneoformans
Procedure, shortened: (§3)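 EUCAST yeast microdilution, modified for nonfermentative yeasts: plates were sealed and agitated at 350 rpm and 30°C for 48 h.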

Cryptococcus gattii [10] = experiment: Antifungal activity against Cryptococcus neoformans var. gattii; format: functional, Cryptococcus bacillisporus; procedure, shortened: as §3
Trichosporon inkin [11] = experiment: Antifungal activity against Trichosporon inkin; format: functional
Procedure, shortened: (§4)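 Nonfermentative yeasts were tested by the EUCAST microdilution recommendations with one change: plates were sealed and agitated at 350 rpm and 30°C for 48 h.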

Trichosporon asahii [12] = experiment: Antifungal activity against Trichosporon asahii; format: functional; procedure, shortened: as §4
Geotrichum candidum [13] = experiment: Antifungal activity against Geotrichum candidum; format: functional
Aspergillus fumigatus [14] = experiment: Antifungal activity against Aspergillus fumigatus; format: functional
Aspergillus terreus [15] = experiment: Antifungal activity against Aspergillus terreus; format: functional
Aspergillus flavus [16] = experiment: Antifungal activity against Aspergillus flavus; format: functional
Aspergillus niger [17] = experiment: Antifungal activity against Aspergillus niger; format: functional
Rhizomucor = experiment: Antifungal activity against Rhizomucor species; format: functional
Lichtheimia corymbifera [18] = experiment: Antifungal activity against Absidia corymbifera; format: functional
Absidia = experiment: Antifungal activity against Absidia species; format: functional
[19] = Antifungal activity against Rhizopus microsporus var. oligosporus; format: functional
Procedure, shortened: (§5)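 Broth microdilution following the EUCAST reference procedure for spore-forming moulds, in flat-bottom plates with RPMI 1640 plus 2% glucose. Inoculum was 2 × 10^5 to 5 × 10^5 CFU/ml. MICs were read visually at 24 and 48 h as 100% growth reduction versus a drug-free control for polyenes and azoles. MEC was used for caspofungin. Tests were run in duplicate and repeated twice.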

Rhizopus arrhizus [20] = experiment: Antifungal activity against Rhizopus oryzae; format: functional; procedure, shortened: as §5
Rhizopus = experiment: Antifungal activity against Rhizopus species; format: functional; procedure, shortened: as §5
Mucor hiemalis = experiment: Antifungal activity against Mucor hiemalis; format: functional
Mucor [21] = experiment: Antifungal activity against Mucor species; format: functional
Cunninghamella [22] = experiment: Antifungal activity against Cunninghamella species; format: functional
Lomentospora prolificans = experiment: Antifungal activity against Scedosporium prolificans; format: functional; procedure, shortened: as §5
Scedosporium apiospermum [23] = experiment: Antifungal activity against Scedosporium apiospermum; format: functional; procedure, shortened: as §5
Talaromyces marneffei [24] = experiment: Antifungal activity against Penicillium marneffei; format: functional
Penicillium sp. [25] = experiment: Antifungal activity against Penicillium species; format: functional
Fusarium solani [26] = experiment: Antifungal activity against Fusarium solani; format: functional
Fusarium oxysporum [27] = experiment: Antifungal activity against Fusarium oxysporum; format: functional
Sporothrix schenckii [28] = experiment: Antifungal activity against Sporothrix schenckii; format: functional; procedure, shortened: as §5
Curvularia lunata [29] = experiment: Antifungal activity against Curvularia lunata; format: functional
Curvularia australiensis [30] = experiment: Antifungal activity against Bipolaris australiensis; format: functional
Procedure, shortened: (§6)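 Dematiaceous fungi were tested by the EUCAST spore-forming mold reference procedure: flat-bottom microdilution plates, RPMI 1640 plus 2% glucose, inoculum 2 × 105 to 5 × 10^5 CFU/ml. Endpoints were read visually at 24 and 48 h. Polyenes and azoles: 100% growth reduction vs drug-free control. CPF: minimum effective concentration. Run in duplicate and repeated twice.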

[31] = Antifungal activity against Rhinocladiella aquaspersa; format: functional; procedure, shortened: as §6
Candida albicans [32] = experiment: Antifungal activity against Candida albicans by EUCAST method; format: functional; procedure, shortened: as §1
Nakaseomyces glabratus [33] = experiment: Antifungal activity against Candida glabrata by EUCAST method; format: functional; procedure, shortened: as §1
Candida parapsilosis [34] = experiment: Antifungal activity against Candida parapsilosis by EUCAST method; format: functional; conditions: Lodderomyces parapsilosis; procedure, shortened: as §1
Pichia kudriavzevii [35] = experiment: Antifungal activity against Candida krusei by EUCAST method; format: functional; procedure, shortened: as §1
Clavispora lusitaniae [36] = experiment: Antifungal activity against Candida lusitaniae by EUCAST method; format: functional; procedure, shortened: as §1
Candida tropicalis [37] = experiment: Antifungal activity against Candida tropicalis by EUCAST method; format: functional; procedure, shortened: as §1
[38] = tested on: Meyerozyma guilliermondii; experiment: Antifungal activity against Candida guilliermondii by EUCAST method; format: functional; procedure, shortened: as §1
Saccharomyces cerevisiae [39] = experiment: Antifungal activity against Saccharomyces cerevisiae by EUCAST method; format: functional; procedure, shortened: as §2
[40] = Antifungal activity against Cryptococcus neoformans var. neoformans by EUCAST method; format: functional; conditions: Cryptococcus deneoformans; procedure, shortened: as §3
Cryptococcus gattii [41] = experiment: Antifungal activity against Cryptococcus neoformans var. gattii by EUCAST method; format: functional, Cryptococcus bacillisporus; procedure, shortened: as §3
Trichosporon inkin [42] = experiment: Antifungal activity against Trichosporon inkin by EUCAST method; format: functional; procedure, shortened: as §4
Trichosporon asahii [43] = experiment: Antifungal activity against Trichosporon asahii by EUCAST method; format: functional; procedure, shortened: as §4
Geotrichum candidum [44] = experiment: Antifungal activity against Geotrichum candidum by EUCAST method; format: functional
Aspergillus fumigatus [45] = experiment: Antifungal activity against Aspergillus fumigatus by EUCAST method; format: functional
Aspergillus terreus [46] = experiment: Antifungal activity against Aspergillus terreus by EUCAST method; format: functional
Aspergillus flavus [47] = experiment: Antifungal activity against Aspergillus flavus by EUCAST method; format: functional
Aspergillus niger [48] = experiment: Antifungal activity against Aspergillus niger by EUCAST method; format: functional
Lichtheimia corymbifera [49] = experiment: Antifungal activity against Absidia corymbifera by EUCAST method; format: functional
Rhizopus arrhizus [50] = experiment: Antifungal activity against Rhizopus oryzae by EUCAST method; format: functional; procedure, shortened: as §5
Mucor [51] = experiment: Antifungal activity against Mucor species by EUCAST method; format: functional
Cunninghamella [52] = experiment: Antifungal activity against Cunninghamella species by EUCAST method; format: functional
Scedosporium apiospermum [53] = experiment: Antifungal activity against Scedosporium apiospermum by EUCAST method; format: functional; procedure, shortened: as §5
Talaromyces marneffei [54] = experiment: Antifungal activity against Penicillium marneffei by EUCAST method; format: functional
Penicillium sp. [55] = experiment: Antifungal activity against Penicillium species by EUCAST method; format: functional
Fusarium solani [56] = experiment: Antifungal activity against Fusarium solani by EUCAST method; format: functional
Fusarium oxysporum [57] = experiment: Antifungal activity against Fusarium oxysporum by EUCAST method; format: functional
Sporothrix schenckii [58] = experiment: Antifungal activity against Sporothrix schenckii by EUCAST method; format: functional; procedure, shortened: as §5
Curvularia lunata [59] = experiment: Antifungal activity against Curvularia lunata by EUCAST method; format: functional; procedure, shortened: as §6
Curvularia australiensis [60] = experiment: Antifungal activity against Bipolaris australiensis by EUCAST method; format: functional; procedure, shortened: as §6
[61] = Antifungal activity against Rhinocladiella aquaspersa by EUCAST method; format: functional; procedure, shortened: as §6

**Q.** Which results are given for `CCC(C)n1ncn(-c2ccc(N3CCN(c4ccc(OCC5COC(Cn6cncn6)(c6ccc(Cl)cc6Cl)O5)cc4)CC3)cc2)c1=O` (stereo unspecified) [ITRACONAZOLE]?
**A.** MFC (Candida albicans [1]): 0.06 µg/mL (≈ 0.085 µM); MFC (Nakaseomyces glabratus [2]): > 4 µg/mL; MFC (Candida parapsilosis [3]): 0.06 µg/mL (≈ 0.085 µM); MFC (Pichia kudriavzevii [4]): 0.5 µg/mL (≈ 0.709 µM); MFC (Clavispora lusitaniae [5]): 0.25 µg/mL (≈ 0.354 µM); MFC (Candida tropicalis [6]): > 0.25 µg/mL; MFC [7]: 2 µg/mL (≈ 2.83 µM); MFC (Saccharomyces cerevisiae [8]): > 4 µg/mL; MFC [9]: 0.5 µg/mL (≈ 0.709 µM); MFC (Cryptococcus gattii [10]): 0.5 µg/mL (≈ 0.709 µM); MFC (Trichosporon inkin [11]): 0.25 µg/mL (≈ 0.354 µM); MFC (Trichosporon asahii [12]): > 4 µg/mL; MFC (Geotrichum candidum [13]): > 8 µg/mL; MFC (Aspergillus fumigatus [14]): 2 µg/mL (≈ 2.83 µM); MFC (Aspergillus terreus [15]): 0.5 µg/mL (≈ 0.709 µM); MFC (Aspergillus flavus [16]): 0.5 µg/mL (≈ 0.709 µM); MFC (Aspergillus niger [17]): > 4 µg/mL; MFC (Rhizomucor): > 2 µg/mL; MFC (Lichtheimia corymbifera [18]): > 2 µg/mL; MFC (Absidia): > 2 µg/mL; MFC [19]: > 8 µg/mL; MFC (Rhizopus arrhizus [20]): > 8 µg/mL; MFC (Rhizopus): > 4 µg/mL; MFC (Mucor hiemalis): > 8 µg/mL; MFC (Mucor [21]): > 4 µg/mL; MFC (Cunninghamella [22]): 4 µg/mL (≈ 5.67 µM); MFC (Lomentospora prolificans): > 8 µg/mL; MFC (Scedosporium apiospermum [23]): > 4 µg/mL; MFC (Talaromyces marneffei [24]): 0.25 µg/mL (≈ 0.354 µM); MFC (Penicillium sp. [25]): > 2 µg/mL; MFC (Fusarium solani [26]): > 8 µg/mL; MFC (Fusarium oxysporum [27]): 0.25 µg/mL (≈ 0.354 µM); MFC (Sporothrix schenckii [28]): 0.5 µg/mL (≈ 0.709 µM); MFC (Curvularia lunata [29]): 0.5 µg/mL (≈ 0.709 µM); MFC (Curvularia australiensis [30]): 0.5 µg/mL (≈ 0.709 µM); MFC [31]: 0.5 µg/mL (≈ 0.709 µM); MIC (Candida albicans [32]): 0.23 µg/mL (≈ 0.326 µM); MIC (Nakaseomyces glabratus [33]): 0.83 µg/mL (≈ 1.18 µM); MIC (Candida parapsilosis [34]): 0.32 µg/mL (≈ 0.453 µM); MIC (Pichia kudriavzevii [35]): 1.1 µg/mL (≈ 1.56 µM); MIC (Clavispora lusitaniae [36]): 0.07 µg/mL (≈ 0.0992 µM); MIC (Candida tropicalis [37]): 0.56 µg/mL (≈ 0.794 µM); MIC [38]: 0.87 µg/mL (≈ 1.23 µM); MIC (Saccharomyces cerevisiae [39]): 2 µg/mL (≈ 2.83 µM); MIC [40]: 0.11 µg/mL (≈ 0.156 µM); MIC (Cryptococcus gattii [41]): 0.22 µg/mL (≈ 0.312 µM); MIC (Trichosporon inkin [42]): 0.21 µg/mL (≈ 0.298 µM); MIC (Trichosporon asahii [43]): 0.17 µg/mL (≈ 0.241 µM); MIC (Geotrichum candidum [44]): 1.45 µg/mL (≈ 2.05 µM); MIC (Aspergillus fumigatus [45]): 0.46 µg/mL (≈ 0.652 µM); MIC (Aspergillus terreus [46]): 0.58 µg/mL (≈ 0.822 µM); MIC (Aspergillus flavus [47]): 0.59 µg/mL (≈ 0.836 µM); MIC (Aspergillus niger [48]): 0.98 µg/mL (≈ 1.39 µM); MIC (Lichtheimia corymbifera [49]): 2.5 µg/mL (≈ 3.54 µM); MIC (Rhizopus arrhizus [50]): 4 µg/mL (≈ 5.67 µM); MIC (Mucor [51]): 4.36 µg/mL (≈ 6.18 µM); MIC (Cunninghamella [52]): 1.75 µg/mL (≈ 2.48 µM); MIC (Scedosporium apiospermum [53]): 2.66 µg/mL (≈ 3.77 µM); MIC (Talaromyces marneffei [54]): 0.25 µg/mL (≈ 0.354 µM); MIC (Penicillium sp. [55]): 4.25 µg/mL (≈ 6.02 µM); MIC (Fusarium solani [56]): 6 µg/mL (≈ 8.5 µM); MIC (Fusarium oxysporum [57]): 4.5 µg/mL (≈ 6.38 µM); MIC (Sporothrix schenckii [58]): 0.12 µg/mL (≈ 0.17 µM); MIC (Curvularia lunata [59]): 0.03 µg/mL (≈ 0.0425 µM); MIC (Curvularia australiensis [60]): 0.12 µg/mL (≈ 0.17 µM); MIC [61]: 0.12 µg/mL (≈ 0.17 µM)
